Test results from ChEMBL document CHEMBL1139364, “Codrugs linking L-dopa and sulfur-containing antioxidants: new pharmacological tools against Parkinson's disease” (J Med Chem, 2009).
≈ marks a conversion by molar mass, not a printed value. Calls of active or inactive are those of the source. No cut-off for these calls is given here. Where a SMILES comes first, the peptide text is derived from it. [ ]: non-standard residue; d: D form. Dopa = N[C@@H](Cc1ccc(O)c(O)c1)C(=O)O

Assays:
[1] = Antioxidant activity against lucigenin-induced super oxide radicals by chemiluminescence assay; format: functional
How it was run: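 Chemiluminescence assay; superoxide anions generated by xanthine/xanthine oxidase system, signal amplified with lucigenin.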

[2] = Stability assessed as half life in hydrochloric acid buffer at pH 1.3; format: physicochemical
How it was run: (§1)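 Incubation at 37 °C in simulated gastric fluid (pH 1.3) or isotonic sodium phosphate buffer (pH 7.4); loss of parent monitored by HPLC UV-DAD; pseudo-first-order rate constants from slope of log residual compound vs time, giving half-life.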

[3] = Solubility at 50 mg in phosphate buffer at pH 7.4; format: physicochemical
How it was run: (§2)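 Solubility in water and in buffers at pH 1.3, 5.0 and 7.4 via shake-flask approach; concentration determined by HPLC with UV diode-array detection.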

[4] = Solubility at 50 mg in phosphate buffer at pH 5.0; format: physicochemical; how it was run: as §2
[5] = Solubility in water; format: physicochemical; how it was run: as §2
[6] = Solubility at 50 mg in phosphate buffer at pH 1.3; format: physicochemical; how it was run: as §2
[7] = Lipophilicity, log P pf the compound at pH 7.4 by saturated shake-flask method; format: physicochemical; conditions: buffer
How it was run: (§3)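 Partition between n-octanol and phosphate buffer pH 7.4 by saturated shake-flask method; compound concentration in phases measured by HPLC with UV diode-array detection.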

[8] = Partition coefficient, log K pf the compound; format: physicochemical; conditions: octanol/water; how it was run: as §3
[9] = Stability assessed as half life in isotonic sodium phosphate buffer at pH 7.4; format: physicochemical; how it was run: as §1
[10] = Stability in rat plasma assessed as half life; format: ADME, cell-free
How it was run: (§4)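 Conversion to L-dopa at 37 °C in rat or human plasma diluted to 80% with isotonic sodium phosphate buffer pH 7.4; residual compound followed over time; pseudo-first-order constants from log residual vs time slope, giving half-life.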

[11] = Stability in human plasma assessed as half life; format: ADME, cell-free; how it was run: as §4
[12] = Antioxidant activity against luminol-induced peroxide radicals by chemiluminescence assay; format: functional
How it was run: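 Chemiluminescence assay with luminol used to measure hydrogen peroxide level.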

[13] = test system: Rattus norvegicus; experiment: Tmax in Sprague-Dawley rat assessed as L-dopa level at 0.332 mmol/kg, po; format: ADME, organism-based; conditions: in vivo
How it was run: (§5)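 Male Sprague–Dawley rats dosed orally at 0.332 mmol/kg; plasma L-dopa followed over time; noncompartmental parameters (Cmax, Tmax, AUC, AUMC, MRT) derived from plasma concentration profiles; data mean ± SE.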

[14] = test system: Rattus norvegicus; experiment: Cmax in Sprague-Dawley rat assessed as L-dopa level at 0.332 mmol/kg, po; format: ADME, organism-based; parameters: dose 0.332 mmol/kg, route oral; conditions: in vivo; how it was run: as §5
[15] = test system: Rattus norvegicus; experiment: AUC in Sprague-Dawley rat assessed as L-dopa level at 0.332 mmol/kg, po; format: ADME, organism-based, Plasma; conditions: in vivo; how it was run: as §5
[16] = test system: Rattus norvegicus; experiment: AUMC in Sprague-Dawley rat assessed as L-dopa level at 0.332 mmol/kg, po; format: ADME, organism-based; conditions: in vivo; how it was run: as §5
[17] = test system: Rattus norvegicus; experiment: Mean residence time in Sprague-Dawley rat assessed as L-dopa level at 0.332 mmol/kg, po; format: ADME, organism-based; conditions: in vivo; how it was run: as §5
[18] = test system: Rattus norvegicus; experiment: Effect on behavioral changes in icv dosed Wistar rat assessed as decrease in rearing episodes after 1.5 hrs by open-field studies compared to L-dopa; format: functional, organism-based
[19] = test system: Rattus norvegicus; experiment: Effect on behavioral changes in icv dosed Wistar rat assessed as anxiety-like behavior by open-field studies; format: functional, organism-based
[20] = test system: Rattus norvegicus; experiment: Effect on behavioral changes in po dosed Wistar rat assessed as decrease in grooming activity after 1.5 hrs by open-field studies compared to L-dopa
[21] = test system: Rattus norvegicus; experiment: Effect on behavioral changes in po dosed Wistar rat assessed as decrease in spontaneous locomotory activity after 1.5 hrs by open-field studies compared to L-dopa
[22] = Plasma concentration in Sprague-Dawley rat after 8 hrs; format: ADME, organism-based
How it was run: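 Male Sprague–Dawley rats given 0.332 mmol/kg orally; plasma L-dopa measured over time, including at 8 h; mean ± SE.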

[23] = test system: Rattus norvegicus; experiment: Antiparkinson activity in Wistar rat striatum assessed as L-dopa levels per mg of tissue at 1 umol/kg, icv after 1 week; format: functional
How it was run: (§6)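 Rats dosed icv for 1 week at 1 µmol/kg; striatal L-dopa and dopamine quantified by HPLC with electrochemical detection; three experiments, mean with standard error.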

[24] = test system: Rattus norvegicus; experiment: Antiparkinson activity in Wistar rat striatum assessed as dopamine levels per mg of tissue at 1 umol/kg, icv after 1 week; format: functional; how it was run: as §6
[25] = test system: Rattus norvegicus; experiment: Sedative activity in icv dosed Wistar rat assessed as reduction of explorative activity; format: functional, organism-based
[26] = test system: Rattus norvegicus; experiment: Effect on behavioral changes in icv dosed Wistar rat assessed as increase in spontaneous locomotory activity after 3 days by open-field studies; format: functional, organism-based
[27] = test system: Rattus norvegicus; experiment: Effect on behavioral changes in icv dosed Wistar rat assessed as increase in grooming activity after 3 days by open-field studies; format: functional, organism-based
[28] = test system: Rattus norvegicus; experiment: Effect on behavioral changes in icv dosed Wistar rat assessed as increase in rearing episodes after 3 days by open-field studies; format: functional, organism-based
[29] = test system: Rattus norvegicus; experiment: Antiparkinson activity in po dosed rat striatum assessed as L-dopa levels per mg of tissue after 6 hrs

Row | Compound | Activity [1] | half-life [2] [h] | solubility [3] [mg/mL] | solubility [4] [mg/mL] | solubility [5] [mg/mL] | solubility [6] [mg/mL] | log K [8] | half-life [9] [h] | half-life [10] [h] | half-life [11] [h] | Activity [12] | Tmax [13] [h] | Cmax [14] [µg/mL] | AUC [15] [ug/hr.ml] | AUMC [16] [ug/ml.hr'2] | MRT [17] [h] | Activity [18] | Activity [19] | Activity [20] | Activity [21] | also measured
1 | COC(=O)[C@H](Cc1ccc(O)c(O)c1)NC(=O)[C@H](CS)NC(=O)[C@@H](CS)NC(C)=O | Active | 293 | 0.00908 (≈ 19.8 µM) | 0.0151 (≈ 32.7 µM) | 0.015 (≈ 32.6 µM) | 0.02 (≈ 43.5 µM) | -0.11 | 48.5 | 0.93 | 3.39 | Active | 1.55 | 16.31 | 432.2 | 3608.38 | 8.35 | Active | Active | Active | Active | logD [7]: -0.14
2 | COC(=O)[C@H](Cc1ccc(O)c(O)c1)NC(=O)[C@H](CS)NC(=O)C(C)(C)S | Active | 292 | 0.0135 (≈ 32.3 µM) | 0.00382 (≈ 9.17 µM) | 0.0143 (≈ 34.4 µM) | 0.00707 (≈ 17 µM) | 0.2 | 21.3 | 1.16 | 1.5 | Active | 6.04 | 17.41 | 493.29 | 4056.32 | 8.22 | Active | Active | Active | Active | logD [7]: 0.92
3 | COC(=O)[C@H](Cc1ccc(O)c(O)c1)NC(=O)[C@H](CS)NC(C)=O (Ac-Cys-[Dopa]-OMe) | Active | 301 | 0.201 (≈ 563 µM) | 0.228 (≈ 639 µM) | 0.21 (≈ 590 µM) | 0.208 (≈ 584 µM) | -0.3 | 46.2 | 0.78 | 1.16 | Active | 4.05 | 6.91 | 179.06 | 1673.2 | 9.34 | Active |  | Active | Active | 
4 | COC(=O)[C@H](Cc1ccc(O)c(O)c1)NC(=O)[C@H](CCSC)NC(C)=O (Ac-Met-[Dopa]-OMe) | Active | 296 | 0.174 (≈ 453 µM) | 0.237 (≈ 618 µM) | 0.101 (≈ 262 µM) | 0.154 (≈ 401 µM) | -0.22 | 30.2 | 1.92 | 5.25 | Active | 4.22 | 62.87 | 1624.91 | 12319.3 | 7.58 | Active | Active | Active | Active | logD [7]: 0.38; concentration at 8 h [22]: 53 µg/mL; Activity [23]: 4.03 pmol/mg; Activity [24]: 0.09 pmol/mg; Activity [25]: Active; Activity [26]: Active; Activity [27]: Active; Activity [28]: Active; Activity [29]: 18 pmol/mg
5 | COC(=O)[C@H](CS)NC(=O)[C@H](Cc1ccc(O)c(O)c1)NC(C)=O (Ac-[Dopa]-Cys-OMe) | Active | 291 | 0.159 (≈ 447 µM) | 0.152 (≈ 426 µM) | 0.154 (≈ 431 µM) | 0.147 (≈ 414 µM) | -0.26 | 48 | 0.61 | 1.09 | Active | 4.11 | 6.19 | 110.62 | 1053.36 | 9.52 | Active | Active | Active | Active | 
6 | COC(=O)[C@H](CCSC)NC(=O)[C@H](Cc1ccc(O)c(O)c1)NC(C)=O (Ac-[Dopa]-Met-OMe) | Active | 292 | 0.101 (≈ 262 µM) | 0.247 (≈ 642 µM) | 0.103 (≈ 268 µM) | 0.256 (≈ 665 µM) | -0.25 | 26.9 | 1.55 | 4.39 | Active | 2.25 | 51.07 | 984.01 | 6844.84 | 6.96 | Active | Active | Active | Active | logD [7]: -0.19; Activity [23]: 2.13 pmol/mg; Activity [24]: 0.22 pmol/mg; Activity [25]: Active; Activity [26]: Active; Activity [27]: Active; Activity [28]: Active; Activity [29]: 8 pmol/mg
7 | N[C@@H](Cc1ccc(O)c(O)c1)C(=O)O [LEVODOPA] |  |  |  |  |  |  |  |  |  |  |  | 1.03 | 5.63 | 117.73 | 1053.92 | 8.95 |  |  |  |  | Activity [23]: 3.36 pmol/mg; Activity [24]: 0.07 pmol/mg
